Data taken from ChEMBL document CHEMBL1165913, “Repairing faulty genes by aminoglycosides: development of new derivatives of geneticin (G418) with enhanced suppression of diseases-causing nonsense mutations” (Bioorg Med Chem, 2010).
≈ marks a conversion by molar mass, not a printed value. Calls of active or inactive are those of the source. The calls are words filed in the database; no cut-off is given here.

Experiments:
[1] = system: Ribosome; experiment: Induction of ribosome to readthrough in-frame UGA codon associated with renilla/firefly dystrophin R3381X nonsense mutant gene transfected in rabbit reticulocyte assessed as reduction in overall translation at 5 to 20 uM […] dual-luciferase reporter gene assay; format: subcellular; details: Oryctolagus cuniculus
[2] = system: Ribosome; experiment: Induction of ribosome to readthrough in-frame UAG codon of renilla/firefly IDUA Q70X nonsense mutant gene transfected in rabbit reticulocyte assessed as reduction in overall translation at 5 to 20 uM […] dual-luciferase reporter gene assay; format: subcellular; details: Oryctolagus cuniculus
[3] = system: Ribosome; experiment: Induction of ribosome to readthrough in-frame UGA codon of renilla/firefly PCDH15 R3X nonsense mutant gene transfected in rabbit reticulocyte assessed as reduction in overall translation at 5 to 20 uM […] dual-luciferase reporter gene assay; format: subcellular; details: Oryctolagus cuniculus
[4] = (§1) Cytotoxicity against HEK293 cells after 48 hrs by XTT assay; format: cell-based; details: human, HEK293 cells; read-out: LC50
Procedure, shortened: (§2)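 HEK-293 cells seeded overnight at 5000 cells/well in DMEM with 10% FBS, 1% pen/strep and 1% glutamine. Medium then replaced with antibiotic-free medium, aminoglycoside added at a range of concentrations, and cells incubated 48 h. Read-out by O.D. on a plate reader. Viability is the ratio of living cells treated vs untreated. LC50 fitted from concentration–response curves of at least two independent experiments. Concentrations are given as free amine.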

[5] = system: Escherichia coli; experiment: Antibacterial activity against Escherichia coli R477-100 by double-microdilution method; format: functional
Procedure, shortened: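 MIC by two-fold broth microdilution following NCCLS guidance; tested compound started at 384 µg/mL. Each run done in triplicate, with consistent results across three separate experiments.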

[6] = system: Ribosome; experiment: Induction of ribosome to readthrough in-frame UGA codon of renilla/firefly PCDH15 R245X nonsense mutant gene transfected in rabbit reticulocyte assessed as reduction in overall translation at 5 to 20 uM […] dual-luciferase reporter gene assay; format: subcellular; details: Oryctolagus cuniculus
[7] = system: Bacillus subtilis; experiment: Antibacterial activity against Bacillus subtilis ATCC 6633 by double-microdilution method; format: functional
Procedure, shortened: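 MIC determined by double-microdilution per NCCLS against Gram-positive B. subtilis ATCC-6633, starting at 384 µg/mL of compound. Run in triplicate (footnote says duplicates); analogous results in three separate experiments.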

[8] = biological target: Bacterial 70S ribosome; experiment: Inhibition of ribosomal activity in Escherichia coli strain B assessed as inhibition of translation after 60 mins by coupled transcription/translation assay; format: subcellular
Procedure, shortened: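 E. coli S30 extract for circular DNA, with pBESTluc plasmid as template. Reactions containing varying aminoglycoside concentrations incubated at 37 °C for 60 min, chilled on ice 5 min, then diluted in tris-phosphate buffer (25 mM, pH 7.8) with DTT, chelator, glycerol, Triton X-100 and BSA. Luciferase luminescence read immediately after reagent addition. IC50 fitted from at least two independent experiments.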

[9] = system: Ribosome; experiment: Induction of ribosome to readthrough in-frame UGA codon of renilla/firefly CFTR W1282X nonsense mutant gene transfected in rabbit reticulocyte assessed as reduction in overall translation at 5 to 20 uM […] dual-luciferase reporter gene assay; format: subcellular; details: Oryctolagus cuniculus
[10] = system: Ribosome; experiment: Induction of ribosome to readthrough in-frame UGA codon of renilla/firefly CFTR G542X nonsense mutant gene transfected in rabbit reticulocyte assessed as reduction in overall translation at 5 to 20 uM […] dual-luciferase reporter gene assay; format: subcellular; details: Oryctolagus cuniculus
[11] = Inhibition of ribosomal activity in Spodoptera frugiperda Sf21 cells assessed as inhibition of translation after 60 mins by fluorescence assay; format: subcellular, Ribosome
[12] = Ratio of paromomycin to compound antitranslational activity against prokaryotic ribosome-mediated translation; format: subcellular
[13] = Ratio of gentamicin to compound antitranslational activity against prokaryotic ribosome-mediated translation; format: subcellular
[14] = system: HEK293; experiment: Ratio of geneticin to compound activity for induction of ribosome to readthrough in-frame UGA codon of renilla/firefly CFTR W1282X nonsense mutant gene transfected in HEK293 cells at 0.1 to 0.7 mM after 6 hrs dual-luciferase reporter gene assay; format: subcellular; details: Homo sapiens
[15] = system: HEK293; experiment: Ratio of compound LC50 to gentamicin LC50 for HEK293 cells; format: ADME, cell-based; details: human
Procedure, shortened: (§3)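 HEK-293 cells seeded 5000/well overnight in DMEM with 10% FBS, 1% pen/strep, 1% glutamine; medium replaced without antibiotics, aminoglycosides added at varying concentrations for 48 h; OD read on plate reader. Viability as living cells treated versus untreated; LC50 from concentration–response fits of at least two independent experiments; ratios relative to reference drug LC50.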

[16] = system: Ribosome; experiment: Induction of ribosome to readthrough in-frame UGA codon of renilla/firefly PCDH15 R3X nonsense mutant gene transfected in HEK293 cells assessed as reduction in overall translation at 1 to 2 mM after 6 hrs dual-luciferase reporter gene assay; format: subcellular; details: Homo sapiens
[17] = system: Ribosome; experiment: Induction of ribosome to readthrough in-frame UGA codon of renilla/firefly CFTR W1282X nonsense mutant gene transfected in HEK293 cells assessed as reduction in overall translation at 1 to 2 mM after 6 hrs dual-luciferase reporter gene assay; format: subcellular; details: Homo sapiens
[18] = Ratio of compound LC50 to geneticin LC50 for HEK293 cells; format: ADME, cell-based; details: human; procedure, shortened: as §3
[19] = system: Ribosome; experiment: Induction of ribosome to readthrough in-frame UAG codon of renilla/firefly IDUA Q70X nonsense mutant gene transfected in HEK293 cells assessed as reduction in overall translation at 1 to 2 mM after 6 hrs dual-luciferase reporter gene assay; format: subcellular; details: Homo sapiens
[20] = Cytotoxicity against HDF after 72 hrs by XTT assay; format: cell-based; details: human
Procedure, shortened: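 Primary human dermal fibroblasts isolated from adult skin. Handled as in the HEK-293 protocol (overnight seeding, antibiotic-free medium, range of aminoglycoside concentrations), but exposed for 72 h. Viability is the ratio of treated to untreated living cells by O.D. LC50 fitted from concentration–response curves of at least two independent experiments.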

[21] = system: Ribosome; experiment: Induction of ribosome to readthrough in-frame renilla/firefly TGA codon transfected in rabbit reticulocyte at 200 to 600 uM after 16 hrs dual-luciferase reporter gene assay; format: subcellular; details: Oryctolagus cuniculus
[22] = system: Ribosome; experiment: Induction of ribosome to readthrough in-frame renilla/firefly TGA codon transfected in rabbit reticulocyte at 5 to 20 uM after 16 hrs dual-luciferase reporter gene assay; format: subcellular; details: Oryctolagus cuniculus
[23] = system: HEK293; experiment: as §1; format: cell-based; details: human, hek293, 48 h; read-out: LC50 (the source's name); procedure, shortened: as §2

Row | Compound | inhibition [1] [%] | inhibition [2] [%] | inhibition [3] [%] | CC50 at 48 h [4] [µM] | MIC [5] [µM] | inhibition [6] [%] | MIC [7] [µM] | IC50 [8] [µM] | inhibition [9] [%] | inhibition [10] [%] | IC50 [11] [µM] | Activity [22] | further results
1 | NC[C@H]1O[C@@H](O[C@@H]2[C@@H](O)[C@H](N)C[C@H](N)[C@H]2O[C@H]2O[C@H](CO)[C@@H](O)[C@H](O)[C@H]2N)[C@H](O)[C@@H]1O | 10 | 10 | 10 | 21400 | 790 (≈ 359 µg/mL) | 10 | 100 (≈ 45.4 µg/mL) | 0.46 | 10 | 10 | 31 |  | Ratio [12]: 10; Ratio [13]: 10
2 | C[C@H](O)[C@H]1O[C@H](O[C@H]2[C@H](O[C@@H]3O[C@H](CN)[C@@H](O)[C@H]3O)[C@@H](O)[C@H](NC(=O)[C@@H](O)CCN)C[C@@H]2N)[C@H](N)[C@@H](O)[C@@H]1O | 50 | 50 | 50 | 7000 | 556 (≈ 317 µg/mL) | 50 | 70 (≈ 39.9 µg/mL) | 0.98 | 50 | 50 | 2.8 |  | Ratio [14]: 2; Ratio [15]: 2.8; inhibition [16]: Active; inhibition [17]: Active; selectivity ratio [18]: 5; inhibition [19]: Active
3 | C[C@H](O)[C@H]1O[C@H](O[C@H]2[C@H](O[C@@H]3O[C@H](CN)[C@@H](O)[C@H]3O)[C@@H](O)[C@H](N)C[C@@H]2N)[C@H](N)[C@@H](O)[C@@H]1O | 10 | 10 | 10 | 25800 |  | 10 | 42 (≈ 19.7 µg/mL) | 1.13 | 10 | 10 |  |  | 
4 | CN[C@@H]1[C@@H](O)[C@@H](O[C@@H]2[C@@H](O)[C@H](O[C@H]3O[C@H]([C@@H](C)O)[C@@H](O)[C@H](O)[C@H]3N)[C@@H](N)C[C@H]2N)OC[C@]1(C)O [GENETICIN] |  |  |  | 1300 | 9 (≈ 4.47 µg/mL) |  | < 1.25 | 0.0089 |  |  |  |  | CC50 at 72 h ([20]; HDF cells, read-out: LC50): 2000 µM
5 | NCC[C@H](O)C(=O)N[C@@H]1C[C@H](N)[C@@H](O[C@H]2O[C@H](CO)[C@@H](O)[C@H](O)[C@H]2N)[C@H](O)[C@H]1O |  |  |  |  |  |  |  |  |  |  |  | Active | Activity [21]: Active
6 | GENTAMICIN [listing 1 of 2 here] |  |  |  |  |  |  |  | 0.028 |  |  | 62 |  | CC50 [23]: 2500 µM; CC50 ([20]; hdf, 72 h, read-out: LC50 (the source's name)): 3800 µM
7 | NCC[C@H](O)C(=O)N[C@@H]1C[C@H](N)[C@@H](O[C@H]2O[C@H](CO)[C@@H](O)[C@H](O)[C@H]2N)[C@H](O[C@@H]2O[C@H](CN)[C@@H](O)[C@H]2O)[C@H]1O | 10 | 10 | 10 | 6100 | 588 (≈ 327 µg/mL) | 10 | 70 (≈ 38.9 µg/mL) | 0.16 | 10 | 10 | 24 |  | inhibition [16]: Active; inhibition [17]: Active; Ratio [12]: 10; Ratio [13]: 10; inhibition [19]: Active
8 | N[C@H]1[C@@H](O[C@H]2[C@H](O)[C@@H](O)[C@H](N)C[C@@H]2N)O[C@H](CO)[C@@H](O)[C@@H]1O |  |  |  |  |  |  |  |  |  |  |  | Active | Activity [21]: Active
9 | C[C@H](O)[C@H]1O[C@H](O[C@H]2[C@H](O)[C@@H](O)[C@H](N)C[C@@H]2N)[C@H](N)[C@@H](O)[C@@H]1O |  |  |  |  |  |  |  |  |  |  |  | Active | Activity [21]: Active
10 | C[C@H](O)[C@H]1O[C@H](O[C@H]2[C@H](O)[C@@H](O)[C@H](NC(=O)[C@@H](O)CCN)C[C@@H]2N)[C@H](N)[C@@H](O)[C@@H]1O |  |  |  |  |  |  |  |  |  |  |  | Active | 
11 | GENTAMICIN [listing 2 of 2 here] |  |  |  |  | 6 |  | < 0.75 |  |  |  |  |  | 
